procasp3 activ – activators of human procaspase-3 D3A mutant, primary screen, biochemical, absorbance, PC-3 D3A mutant, single concentration; Caspase-3 (Homo sapiens), P42574; hit rate 0.11% among 330,000; activation, % at 8.5 µM; AID 463141, 2010; recombinant procaspase-3 D3A, Ac-DEVD-pNA absorbance 405 nm;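 active means activation above the mean of all tested compounds plus 3 SD, cut at about 21% in these data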
Target sequence (P42574 whole entry D9A/D28A/D175A): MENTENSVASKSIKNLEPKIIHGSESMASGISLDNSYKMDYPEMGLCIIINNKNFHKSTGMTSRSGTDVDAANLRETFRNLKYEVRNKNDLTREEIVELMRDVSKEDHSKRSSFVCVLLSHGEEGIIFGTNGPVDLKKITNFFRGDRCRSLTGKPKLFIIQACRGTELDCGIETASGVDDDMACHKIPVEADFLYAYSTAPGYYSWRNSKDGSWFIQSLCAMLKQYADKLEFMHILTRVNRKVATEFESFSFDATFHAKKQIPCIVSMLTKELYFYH
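Compound: 8.5 µM single point, 0.8% DMSO / Material: Autoprocessing-dead procaspase-3 D3A mutant enzyme / Timing: 1 h preincubation plus 2 h reaction at 25 °C / Medium: Zinc-free HEPES/NaCl buffer with 0.01% Triton X-100 at pH 7.4 / Technique: 405 nm absorbance of p-nitroaniline, reads at 0 and 120 min / Repeats: one well per compound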
procasp7 counter – procaspase-7 activators, primary screen, counter-screen for procaspase-3 activator project, biochemical, absorbance, HTS, human; Caspase-7 (Homo sapiens), P55210; recombinant procaspase-7, Ac-DEVD-pNA absorbance 405 nm; D23A/D198A/D206A triple mutant, cannot self-cleave; scale: DMSO 0, 5 µM enzyme 100; hit rate 0.093% among 330,000; activation, % at 8.5 µM;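 active means percent activation above the screen-wide mean plus 3 SD, cut at about 25% in these data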
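System: Procaspase-7 triple mutant (PC-7 D3A); measure: % activation from two-timepoint absorbance difference, scaled to controls; times: 1 h compound preincubation, 2 h substrate cleavage, 25 °C; also added: Ac-DEVD-pNA substrate, 400 µM as added; measured by: Epi-absorbance of released pNA at 405 nm, two timepoints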
ASAP1 inh – inhibitors of human ASAP1 ArfGAP activity, primary screen, biochemical, fluorescence polarization. Arf-GAP with SH3 domain, ANK repeat and PH domain-containing protein 1 (Homo sapiens), …. ASAP1-stimulated ARF1 GTP hydrolysis, GDP FP detection. inhibition, % at 16.5 µM. hit rate 0.19% among 360,000. AID 624377, 2012; in the data active means inhibition above about 25%
ARFGAP1 inh – inhibitors of rat ARFGAP1 GAP activity, primary screen, biochemical, fluorescence polarization, GDP tracer; inhibition, % at 16.5 µM; ADP-ribosylation factor GTPase-activating protein 1 (Rattus norvegicus), Q62848; Arfgap1-stimulated ARF1 GTP hydrolysis, GDP FP detection; hit rate 0.26% among 360,000;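 active means inhibition above a per-plate limit, mean inhibition of low control wells plus 3 SD, cut at about 25% in these data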
Target sequence (Q62848 1-136 limits assumed): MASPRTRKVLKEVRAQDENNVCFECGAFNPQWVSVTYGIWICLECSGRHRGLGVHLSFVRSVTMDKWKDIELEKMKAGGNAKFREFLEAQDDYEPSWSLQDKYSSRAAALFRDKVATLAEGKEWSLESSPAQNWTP
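Material – truncated rat Arfgap1 GAP domain · Buffer or medium – HEPES-based buffer, pH 7.5 · Reagent – human ARF1(Δ1-17)-GTP substrate · Dosing – 16.5 µM single point, 1.26% DMSO · Schedule – GTP hydrolysis reaction 2 h at 25 °C · Technique – GDP detection by fluorescence polarization · Benchmarks – No-Arfgap1 wells (100%) versus DMSO full-reaction wells (0%) · Repeats – single replicate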
LANA-H2B inh – blockers of LANA interaction with H2A/H2B – biochemical, FP readout, HTS, primary screen | Protein LANA1 (Human herpesvirus 8 type P (isolate GK18)), Q9QR71 | cell-free LANA-H2A/H2B peptide, fluorescence polarization | inhibition, % (test concentration not listed) | hit rate 0.6% among 320,000; in the data active means inhibition mostly above about 10%, no sharp cut-off; inactive means mostly below about 6.7%
CR mimetic SO – reduction of superoxide in aged yeast, primary screen, HTS | superoxide response (% of plate mean), % at 10 µM | AID 2690, 2010 | S. cerevisiae aged cells, superoxide DHE fluorescence; stronger effect = lower value | hit rate 0.18% among 330,000;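 active means superoxide response under a set limit, about three screen SD below normal, cut at about 65% in these data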;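 further: yeast aged for seven days with compound at 30 °C before DHE staining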
CR mimetic CP – superoxide lowering in aged yeast cells, confirmation, cherry picked compounds; shares compounds with CR mimetic SO; superoxide response (% of plate), % at 10 µM; AID 434994, 2010; S. cerevisiae aging, superoxide DHE fluorescence; stronger effect = lower value; hit rate 1% among 850;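 active means superoxide signal below 65% of the plate average of sample wells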;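 further: cells aged with compound for 7 days at 30 degrees C before staining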
DHE counter – DHE quenching or ROS scavenging interference in aged yeast, artefact control for yeast caloric restriction mimetic project, S. cerevisiae BY4741, flow cytometry | fluorescence response, % at 10 µM | DHE fluorescence; stronger effect = lower value | AID 435000, 2010 | 850 tested, under 10 active | shares compounds with CR mimetic SO;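 active means fluorescence response below 15%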
Of the large screens only hits and unclear results are named; the others gave an inactive call (follow-up assays come after a bar, where shown). Most compounds without a hit are left out; they make up all but 1.2% or so of the library.

CN1[C@@H]2CC[C@H]1CC(OC(=O)[C@H](CO)c1ccccc1)C2 (stereo partly drawn)	none (no result: procasp3 activ, procasp7 counter)
CC(C)C[C@H](NC(=O)c1ccc(Cl)cc1Cl)C(=O)N1CCC[C@H]1C(=O)NCc1ccccc1	none (no result: procasp3 activ, procasp7 counter, LANA-H2B inh, CR mimetic SO)
O=c1[nH]cnc2ccc([N+](=O)[O-])cc12	none
CN(c1ccc(C(=O)O)cc1)S(=O)(=O)c1ccccc1	none | CR mimetic CP inactive | DHE counter inactive
CCN(CC)CCN1C(=O)C(O)=C(C(C)=O)C1c1ccccc1[N+](=O)[O-] (stereo not drawn)	none
CCn1c2ccccc2c2cc(NC(=O)CC(C)=O)ccc21	none | CR mimetic CP inactive | DHE counter inactive
CC(=O)N1CCN(C(=O)c2ccc3c(c2)S(=O)(=O)c2ccccc2C3=O)CC1	CR mimetic SO 47 | CR mimetic CP inactive | DHE counter inactive
COc1cc(OC)cc(C(=O)NC(C(=O)Nc2ccc3nc(C)sc3c2)C(C)C)c1 (stereo not drawn)	none (no result: LANA-H2B inh)
Cc1nnc(SCc2ccc(Cl)c(Cl)c2)s1	CR mimetic SO 60 | CR mimetic CP inactive | DHE counter inactive
CCN(CC)C(=O)CCn1nc(-c2ccc(C)cc2)c2ccccc2c1=O	CR mimetic SO 37 (no result: ASAP1 inh, ARFGAP1 inh) | CR mimetic CP inactive | DHE counter inactive
C=CCSc1nnc(-c2ccc([N+](=O)[O-])cc2)o1	CR mimetic SO 64 | CR mimetic CP inactive | DHE counter inactive
Cc1ncc([N+](=O)[O-])n1CC(=O)Nc1ccc(F)c(F)c1	CR mimetic SO 53 | CR mimetic CP inactive | DHE counter inactive
CC1CCCCN1S(=O)(=O)c1ccc(C(=O)Nc2nnc(-c3ccco3)o2)cc1 (stereo not drawn)	none | CR mimetic CP inactive | DHE counter inactive
O=C(NCC(=O)N(c1ccccc1)C(C(=O)NC1CCCC1)c1cccnc1)c1ccco1 (stereo not drawn)	none
CCOC(=O)/C(C#N)=C/c1ccc(OC)c(OC)c1	none
CCOCCn1c(CN2CCCC(C)C2)nc2c1c(=O)n(C)c(=O)n2C (stereo not drawn)	none
CCCC(=O)Nc1ccc2c(c1)c1ccccc1n2CC	none | CR mimetic CP inactive | DHE counter inactive
CC(=O)Nc1ccc(S(=O)(=O)N(C)c2ccccc2)cc1	none | CR mimetic CP inactive | DHE counter inactive
COc1ccc(CCNC(=O)c2ccc(OCC(=O)N3CCOCC3)c(OC)c2)cc1OC	CR mimetic SO 64 | CR mimetic CP inactive | DHE counter inactive
CN(/N=C/c1cc(Cl)cc(Cl)c1O)c1c(Cl)cccc1[N+](=O)[O-]	none
CCN(CC)S(=O)(=O)c1ccc(N2CCCC2)c(NC(=O)Cc2c(F)cccc2Cl)c1	none | CR mimetic CP inactive | DHE counter inactive
CC(=O)COc1nc2c(c(-c3ccco3)c1C#N)CCc1ccccc1-2	CR mimetic SO 65 (no result: ASAP1 inh, ARFGAP1 inh) | CR mimetic CP inactive | DHE counter inactive
CN(c1ccccc1)S(=O)(=O)c1ccccc1Br	none | CR mimetic CP inactive | DHE counter inactive
NS(=O)(=O)c1ccc(CCNC(=O)CNC(=O)COc2ccccc2)cc1	CR mimetic SO 55 | CR mimetic CP inactive | DHE counter inactive
COc1ccccc1Nc1c([N+](=O)[O-])cncc1[N+](=O)[O-]	none
C=CCNc1ncnc2c1cnn2-c1ccc(C)cc1C	none | CR mimetic CP inactive | DHE counter inactive
Cc1cc(O)c(Sc2ncn[nH]2)cc1NS(=O)(=O)c1ccc(Cl)cc1	none
